NR2E3 ag-1: activates human NR2E3 receptor. 360,000 compounds, 0.35% hits. inhibition of corepressor binding, % at 3.98 µM. CHO-S Gal4-NCOR/VP16-NR2E3 two-hybrid, luciferase. Q9Y5X4;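 active = inhibition above the mean of all tested compounds plus 3 SD, cut at about 70% in these data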;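 note: higher means lower luciferase signal from less NR2E3 corepressor binding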
Target sequence (Q9Y5X4 whole entry, looked up, the tested form may be a part): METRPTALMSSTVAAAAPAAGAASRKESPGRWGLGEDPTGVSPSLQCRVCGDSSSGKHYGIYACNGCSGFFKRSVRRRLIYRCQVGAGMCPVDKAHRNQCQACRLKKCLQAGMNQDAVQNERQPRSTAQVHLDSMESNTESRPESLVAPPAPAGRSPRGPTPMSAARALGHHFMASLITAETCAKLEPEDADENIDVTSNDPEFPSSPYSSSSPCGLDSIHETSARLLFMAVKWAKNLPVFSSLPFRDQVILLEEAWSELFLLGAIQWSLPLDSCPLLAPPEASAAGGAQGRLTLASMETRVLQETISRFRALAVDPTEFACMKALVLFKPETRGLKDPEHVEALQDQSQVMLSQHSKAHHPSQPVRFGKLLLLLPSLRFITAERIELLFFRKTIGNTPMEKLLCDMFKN
NR2E3 ag-2: agonists of human nuclear receptor NR2E3. 320,000 compounds, 0.12% hits. inhibition of corepressor binding, % at 4.78 µM. GST-NR2E3/biotin-RetCOR TR-FRET, 1536-well. Q9Y5X4;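 active = percent inhibition above the cutoff of mean plus 3 SD of all tested compounds, set per screening campaign, cut at about 20% in these data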
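System: GST-NR2E3 and biotin-RetCOR proteins; probe or stimulus: 7 nM biotin-RetCOR; doses: compound at 4.8 µM, single dose; schedule: Compound–protein incubation for 5 h at 4 °C; detection: time-resolved FRET; read-out: percent inhibition; controls: biotin wells as high control, 0.6% DMSO wells as low control; format: 1536-well plates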
rCAG RNA binder: r(CAG) repeat RNA binding | TO-PRO-1 dye displacement fluorescence | inhibition, % at 3 µM | 370,000 compounds, 1.3% hits | AID 651821;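 active = inhibition above the plate cutoff, the mean of all test compounds on that plate plus 3 SD, cut at about 35% in these data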;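 note: higher means more dye released from RNA so lower well fluorescence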
PG9 binder: PG9 antibody binding by small molecule; TR-FRET gp120-PG9 antibody binding; inhibition, % at 6.7 µM; 360,000 compounds, 0.43% hits; AID 624416; in the data active = inhibition above about 8.5%
Rev-erbA mod: modulators of human Rev-erb alpha DNA binding; AID 1259318; Rev-erbα–FITC-DNA binding, fluorescence polarization, 90 min; P20393; 370,000 compounds, 0.79% hits; activity, % at 10 µM;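 active = activity above about 14%, limit read from the data; passing the limit was not always enough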
rCAG bind conf: r(CAG) RNA repeat binding, confirmation | TO-PRO-1 dye displacement fluorescence | inhibition, % at 3 µM | shares compounds with rCAG RNA binder | 4,300 compounds, 70% hits;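 active = inhibition above a per-plate cutoff, the mean inhibition of sample wells plus 3 SD, cut at about 35% in these data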;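 note: loss of TO-PRO-1 fluorescence as compound displaces dye from 1x1 AA loop RNA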
dCAG dye counter: counter-screen for rCAG RNA binders: DNA CAG dye complex inhibitors; AID 652068; d(CAG) DNA oligo TO-PRO-1 dye displacement, fluorescence; 4,300 compounds, 94% hits; shares compounds with rCAG RNA binder; inhibition, % at 3 µM;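 active = inhibition above its plate's cutoff, the mean test-well inhibition plus 3 SD, cut at about 4.8% in these data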;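 note: hits displace the dye from DNA and so lower well fluorescence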
dCAG dye DR: counter-screen for rCAG binders: inhibitors of DNA CAG TO-PRO-1 complex | shares compounds with rCAG RNA binder | DNA CAG/GTC duplex TO-PRO-1 dye displacement fluorescence | IC50, µM | 250 compounds, 20% hits | AID 686960; in the data active = IC50 below about 10 µM
Each line names hits and unclear results; the compound was inactive in the other large screens (follow-up assays come after a bar, where shown). In the library only some 2.6% were active in any assay of this set; here they are far more common.

Cc1cccc(-c2ocnc2C(=O)Nc2ncc(C)s2)c1	none (no result: NR2E3 ag-2)
Cc1ccc(-n2c(SCC(=O)Nc3ccc(Cl)cc3)nc(O)cc2=O)cc1	rCAG RNA binder 37.0 | rCAG bind conf inactive | dCAG dye counter 10.2
O=C(NNC(=O)c1ccccc1Br)c1cnccn1	none (no result: NR2E3 ag-2)
CCN(CC(=O)Nc1c(F)cccc1F)C(=O)c1ccc(OCC(=O)N2CCOCC2)c(OC)c1	none (no result: NR2E3 ag-2)
CSc1ccc(C(c2c(C(=O)O)[nH]c3ccccc23)c2c(C(=O)O)[nH]c3ccccc23)cc1	rCAG RNA binder 89.1 | rCAG bind conf 81.7 | dCAG dye counter 49.7
O=C(OCc1cn(Cc2ccc(F)cc2)nn1)N1CCCC1	none (no result: NR2E3 ag-1, NR2E3 ag-2, PG9 binder)
Cn1c(=O)c(C(=O)COC(=O)c2cc(-c3ccco3)nc3ccccc23)c(N)n(Cc2ccccc2)c1=O	none (no result: NR2E3 ag-1, rCAG RNA binder, PG9 binder, Rev-erbA mod)
C[C@@H]1CNCCN1c1ccc(N2CCN(Cc3ccccc3)[C@@H](C)C2)c(C#N)c1	none (no result: NR2E3 ag-1, NR2E3 ag-2)
O=C(O)CN1C(=O)/C(=C\c2cc(Br)ccc2OCc2ccc([N+](=O)[O-])cc2)SC1=S	rCAG RNA binder 77 | rCAG bind conf 94 | dCAG dye counter 75
COc1ccc(C(=O)N2CCC2)cc1S(=O)(=O)NCc1ccc(Cl)cc1	none (no result: NR2E3 ag-2)
Cc1ccc([C@@H]2CC=C(C(=O)O)[C@H](c3cccc(F)c3)N2S(=O)(=O)c2ccccc2C)cc1	rCAG RNA binder 76 (no result: NR2E3 ag-2) | rCAG bind conf 67 | dCAG dye counter 28
c1ccc(-c2c[nH]c3cccc(C4CCCCC4)c23)cc1	none (no result: NR2E3 ag-1, NR2E3 ag-2, PG9 binder)
Cc1ccc(C(=O)Nc2ccc(S(=O)(=O)Nc3cnc4ccccc4n3)cc2)cc1	rCAG RNA binder 43 | rCAG bind conf inactive | dCAG dye counter 12
CCCCCCCCCCCCCCCC(=O)OC[C@H](NC(=O)C(Cl)Cl)[C@H](O)c1ccc([N+](=O)[O-])cc1	none (no result: NR2E3 ag-1, NR2E3 ag-2, rCAG RNA binder, PG9 binder)
CN(C)c1ncc(C2=C(Cl)C(=O)C(N3CCCC3)=C(Cl)C2=O)s1	rCAG RNA binder 64.8 | rCAG bind conf 55.4 | dCAG dye counter 24.5 | dCAG dye DR inactive
Cc1ccc(-n2c(SCC(=O)Nc3ccc(S(=O)(=O)Nc4cc(C)nc(C)n4)cc3)nnc2-c2cccs2)cc1	rCAG RNA binder 43 (no result: NR2E3 ag-1, NR2E3 ag-2, PG9 binder) | rCAG bind conf 42 | dCAG dye counter 11
Cc1ccc([C@@H]2CC=C(C(=O)O)[C@H](c3ccc(Cl)cc3)N2S(=O)(=O)c2ccc(C)cc2)cc1	rCAG RNA binder 84 | rCAG bind conf 78 | dCAG dye counter 45
COc1ccc(S[C@]2(C(=O)N3CCCC3)CC(=O)N(P(=O)(OC)OC)[C@@H]2c2ccc(OC)cc2)cc1	none (no result: NR2E3 ag-1, NR2E3 ag-2, PG9 binder)
Cc1ccc2nc(N3C(=O)C(O)=C(C(=O)c4ccco4)C3c3ccc(O)cc3)sc2c1 (stereo not given)	rCAG RNA binder 67 | rCAG bind conf 50 | dCAG dye counter 16
Cc1ccc(S(=O)(=O)N2[C@@H](c3ccc(Cl)cc3)C(C(=O)O)=C[C@H]2C(C)(C)C)cc1	rCAG RNA binder 48.2 (no result: NR2E3 ag-2) | rCAG bind conf 41.7 | dCAG dye counter 11.0
Cc1cc(C)c2nc(NNC(=O)c3ccc(S(=O)(=O)N4CCCC(C)C4)cc3)sc2c1 (stereo not given)	rCAG RNA binder 47.5 | rCAG bind conf 52.1 | dCAG dye counter 22.8
NC(=O)c1cc[n+](CC2=C(C(=O)O)N3C(=O)[C@@H](NC(=O)Cc4cccs4)[C@H]3SC2)cc1	none (no result: NR2E3 ag-1, NR2E3 ag-2, rCAG RNA binder, PG9 binder)
O=C1CC(c2ccc(O)cc2)Oc2cc(O)cc(O)c21 (stereo not given)	none
CC1CCC(N(C)C(=O)CN2C(=O)NC(c3ccccc3)(c3ccccc3)C2=O)CC1 (stereo not given)	none (no result: NR2E3 ag-2)
COc1cc(/C=C2\SC(=Nc3ccccc3)N(Cc3ccco3)C2=O)ccc1OC(C)C(=O)O (stereo not given)	rCAG RNA binder 66.9 | rCAG bind conf 70.6 | dCAG dye counter 28.9 | dCAG dye DR inactive
COc1ccc(C(=O)/C(C#N)=N/Nc2ccccc2[N+](=O)[O-])cc1	none
COc1ccc(-n2c(SCC(=O)Nc3ccc(S(=O)(=O)Nc4nccs4)cc3)nnc2-c2cccs2)cc1	rCAG RNA binder 73 (no result: NR2E3 ag-1, NR2E3 ag-2, PG9 binder) | rCAG bind conf 72 | dCAG dye counter 33 | dCAG dye DR inactive
CCOC(=O)CN1C(=O)S/C(=C\c2ccc(-c3ccc(C(=O)O)c(Cl)c3)o2)C1=O	none
COc1cc(/C=N/NC(=S)NC2CC3C=CC2C3)cc(OC)c1OC (stereo not given)	none
C=CCn1c(SCC(=O)Nc2ccc(F)cc2)nc2cc(C(=O)O)ccc2c1=O	none
CN(C)S(=O)(=O)c1cccc(NC(=S)N/N=C/c2cc(Br)ccc2O)c1	rCAG RNA binder 46.1 | rCAG bind conf 55.0 | dCAG dye counter 20.7
COc1ccccc1CNC(=O)COC(=O)c1cc(-c2ccco2)nc2ccccc12	rCAG RNA binder 41.3 | rCAG bind conf inactive | dCAG dye counter 16.9
Cc1ccc(-c2n[nH]c(=S)n2-c2ccccc2)cc1	none
Cc1ccc(S(=O)(=O)N(C)c2ccc(OCC(=O)Nc3cc(C(=O)O)ccc3Cl)cc2)cc1	rCAG RNA binder 61 (no result: NR2E3 ag-1, NR2E3 ag-2) | rCAG bind conf 57 | dCAG dye counter 20
Cc1ccc(S(=O)(=O)Nc2nc3ccccc3nc2N2CCN(c3ccccc3F)CC2)cc1	rCAG RNA binder 53.7 | rCAG bind conf 67.7 | dCAG dye counter 27.9
O=C(CSC1=NS(=O)(=O)c2cc(Cl)ccc2N1)Nc1ccccc1C(F)(F)F	rCAG RNA binder 52.0 | rCAG bind conf 51.7 | dCAG dye counter 10.9 | dCAG dye DR inactive
CCOc1cc(-c2sc(Nc3ccccc3)n[n+]2-c2ccc(F)cc2)ccc1OC	none
Cc1ccc(N2C(=NC(=O)c3ccccc3)SC3CS(=O)(=O)CC32)cc1 (stereo not given)	none
O=C(O)C1C(c2ccccc2)C(C(=O)OCCCO)C1c1ccccc1 (stereo not given)	none
O=C(CNC(=O)c1ccc(Cl)cc1Cl)OC1CCCCC1=O (stereo not given)	none (no result: NR2E3 ag-2)
Nc1c(N)c2ccccc2oc1=O	none
COc1ccccc1-n1c(SCC(=O)Nc2ccc(Br)cc2)nc(O)cc1=O	rCAG RNA binder 41.5 | rCAG bind conf inactive | dCAG dye counter 7.5
COc1cc(OC)cc(C(=O)Nc2ccc(S(=O)(=O)Nc3cnc4ccccc4n3)cc2)c1	rCAG RNA binder 64 | rCAG bind conf 59 | dCAG dye counter 15
COc1cc(C)c2c(c1C=O)Oc1c(c(C)c(O)c3c1C(O)OC3=O)OC2=O (stereo not given)	rCAG RNA binder 53.9 | rCAG bind conf inactive | dCAG dye counter 7.0
COc1cc(/C=C2\CCC/C(=C\c3ccc(O)c(OC)c3)C2=O)ccc1O	none
Cn1cc(C(=O)NCc2cccnc2)c(=O)c2cc(S(=O)(=O)N3CCCCCC3)ccc21	none (no result: NR2E3 ag-1, rCAG RNA binder, PG9 binder, Rev-erbA mod)
